Assays:
MDR1 (P-gp, ABCB1) [1] = molecular target: T1, MDR1 (P-gp, ABCB1) (Homo sapiens, UniProt P08183); test: Substrate activity at human MDR1 expressed in MDCK cells assessed as apparent permeability at 1 uM by UPLS-MS/MS analysis; assay type: ADME, cell-based
Method in brief: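 TransWell assay in CRISPR-Cas9 MDCK cells expressing human MDR1 with endogenous canine MDR1 knocked out (MDCK-hMDR1^cMDR1-ko), grown on filters; apparent permeability measured apical to basolateral.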

MDR1 (P-gp, ABCB1) [2] = molecular target: T1, MDR1 (P-gp, ABCB1); test: Substrate activity at human MDR1 expressed in MDCK cells assessed as efflux ratio of apparent permeability across basolateral to apical side over apical to basolateral side at 1 uM by UPLS-MS/MS analysis; assay type: ADME, cell-based
[3] = Inhibition of mTORC2 in human A2058 cells assessed as reduction in PKB phosphorylation at S473 residue incubated for 1 hr by Western blot analysis; assay type: cell-based; details: A2058, 1 h
Method in brief: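 A2058 melanoma cells were used. mTORC1 activity was read as phospho-S6 ribosomal protein (Ser235/236), and mTORC2 activity as phospho-PKB/Akt (Ser473). IC50 came from a 7-point 1:2 serial dilution, with each concentration measured in triplicate. Data are reported as mean ± SD.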

mTORC1 = mTORC1 (Homo sapiens, UniProt P42345); test: Inhibition of mTORC1 in human A2058 cells assessed as reduction in S6 ribosomal protein phosphorylation at Ser235/236 residues incubated for 1 hr by Western blot analysis; assay type: cell-based
Method in brief: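 A2058 melanoma cells; phospho-S6 (Ser235/236) used as the mTORC1 readout. IC50 from a 7-point 1:2 serial dilution, each concentration in triplicate. Reported as mean ± SD.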

[4] = molecular target: Phosphatidylinositol 4,5-bisphosphate 3-kinase catalytic subunit alpha isoform (Homo sapiens, UniProt P42336); test: Inhibition of alexa fluor 647-labeled kinase tracer 314 binding to recombinant N-terminal His6-tagged p110alpha (unknown origin) by TR-FRET assay
Method in brief: (§1)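 LanthaScreen TR-FRET displacement of tracer from the ATP-binding site of recombinant kinase. 10-point 1:4 serial dilution with each concentration in duplicate. IC50 converted to Ki using a factor of 2.05 for mTOR and 9.84 for p110α. Reported as mean ± SD.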

[5] = molecular target: Serine/threonine-protein kinase mTOR (Homo sapiens, UniProt P42345); test: Inhibition of alexa fluor 647-labeled kinase tracer 314 binding to recombinant N-terminal GST-fused mTOR (1360 to 2549 residues) (unknown origin) by TR-FRET assay; method in brief: as §1
CYP1A1 = molecular target: T2, CYP1A1 (Homo sapiens, UniProt P04798); test: (§2) Stability of compound assessed as recombinant human CYP1A1 expressed in baculovirus infected insect cells mediated compound metabolism by measuring parent compound remaining at 1 uM preincubated with NADP+ regenerating system for 10 mins followed by enzyme addition and measured after 60 mins by LC-MS analysis; assay type: ADME; details: time 70 min, read-out: Stabilty
T2 sequence (P04798 whole entry): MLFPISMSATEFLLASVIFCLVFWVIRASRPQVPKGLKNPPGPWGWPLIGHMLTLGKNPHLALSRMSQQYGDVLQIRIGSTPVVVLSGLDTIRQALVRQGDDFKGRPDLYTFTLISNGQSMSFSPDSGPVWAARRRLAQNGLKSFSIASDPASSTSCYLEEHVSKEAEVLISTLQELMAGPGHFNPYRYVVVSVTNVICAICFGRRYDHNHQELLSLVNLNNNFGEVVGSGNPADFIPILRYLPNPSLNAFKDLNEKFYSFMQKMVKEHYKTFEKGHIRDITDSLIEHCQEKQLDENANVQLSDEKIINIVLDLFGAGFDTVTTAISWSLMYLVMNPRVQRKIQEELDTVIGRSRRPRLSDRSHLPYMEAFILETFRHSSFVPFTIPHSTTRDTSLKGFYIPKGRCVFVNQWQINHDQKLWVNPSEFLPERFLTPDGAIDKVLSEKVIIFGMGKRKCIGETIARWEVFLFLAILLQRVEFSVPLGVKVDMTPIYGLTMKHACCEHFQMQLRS
Method in brief: (§3)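 Individual human recombinant CYP isoenzymes; percentage of parent compound remaining after 60 min incubation.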

CYP1A2 = molecular target: T3, CYP1A2 (Homo sapiens, UniProt P05177); test: as §2, with “CYP1A2” for “CYP1A1”; assay type: ADME; details: time 70 min, read-out: Stabilty; method in brief: as §3
T3 sequence (P05177 whole entry): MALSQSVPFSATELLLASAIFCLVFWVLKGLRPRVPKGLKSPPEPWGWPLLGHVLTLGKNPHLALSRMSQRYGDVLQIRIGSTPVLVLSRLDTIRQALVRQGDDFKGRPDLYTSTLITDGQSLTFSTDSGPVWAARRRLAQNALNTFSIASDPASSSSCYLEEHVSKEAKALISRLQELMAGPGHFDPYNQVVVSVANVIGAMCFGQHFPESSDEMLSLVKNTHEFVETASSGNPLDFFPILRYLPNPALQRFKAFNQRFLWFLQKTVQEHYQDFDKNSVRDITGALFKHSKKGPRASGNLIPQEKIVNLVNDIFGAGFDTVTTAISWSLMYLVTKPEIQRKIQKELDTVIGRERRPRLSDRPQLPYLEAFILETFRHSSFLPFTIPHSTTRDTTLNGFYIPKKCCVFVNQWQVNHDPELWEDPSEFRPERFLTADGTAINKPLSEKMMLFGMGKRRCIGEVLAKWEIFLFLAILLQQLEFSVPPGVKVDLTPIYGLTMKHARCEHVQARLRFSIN

Chain of Phosphatidylinositol 4,5-bisphosphate 3-kinase catalytic subunit alpha isoform (P42336 whole entry, canonical isoform): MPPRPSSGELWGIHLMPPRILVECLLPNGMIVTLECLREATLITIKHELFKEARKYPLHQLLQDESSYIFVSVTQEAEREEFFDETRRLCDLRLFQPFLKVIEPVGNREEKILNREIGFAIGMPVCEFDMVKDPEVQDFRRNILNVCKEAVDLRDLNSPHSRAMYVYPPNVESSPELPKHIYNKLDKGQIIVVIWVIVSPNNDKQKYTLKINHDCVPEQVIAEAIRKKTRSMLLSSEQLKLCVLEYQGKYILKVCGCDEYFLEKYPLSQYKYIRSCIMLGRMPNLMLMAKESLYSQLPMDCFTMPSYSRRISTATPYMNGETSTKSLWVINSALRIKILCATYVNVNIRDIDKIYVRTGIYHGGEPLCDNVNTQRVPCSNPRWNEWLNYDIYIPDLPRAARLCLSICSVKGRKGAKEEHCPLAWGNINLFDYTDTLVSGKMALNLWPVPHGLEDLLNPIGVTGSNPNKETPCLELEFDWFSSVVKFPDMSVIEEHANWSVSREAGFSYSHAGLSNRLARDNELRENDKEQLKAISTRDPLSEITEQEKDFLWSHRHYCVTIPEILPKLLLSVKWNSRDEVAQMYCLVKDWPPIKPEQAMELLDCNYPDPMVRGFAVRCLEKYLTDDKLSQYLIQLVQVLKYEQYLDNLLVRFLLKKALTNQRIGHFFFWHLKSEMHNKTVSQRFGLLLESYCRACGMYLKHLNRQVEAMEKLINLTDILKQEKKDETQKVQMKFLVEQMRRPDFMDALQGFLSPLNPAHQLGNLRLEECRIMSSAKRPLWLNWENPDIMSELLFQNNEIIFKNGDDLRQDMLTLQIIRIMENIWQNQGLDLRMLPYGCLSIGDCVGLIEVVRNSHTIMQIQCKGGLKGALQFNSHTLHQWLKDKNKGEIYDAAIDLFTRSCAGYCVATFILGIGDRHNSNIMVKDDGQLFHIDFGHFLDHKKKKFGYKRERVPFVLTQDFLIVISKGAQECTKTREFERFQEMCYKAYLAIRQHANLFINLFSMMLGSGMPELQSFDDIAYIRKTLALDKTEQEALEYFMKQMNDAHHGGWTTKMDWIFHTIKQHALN
T1 sequence (P08183 whole entry): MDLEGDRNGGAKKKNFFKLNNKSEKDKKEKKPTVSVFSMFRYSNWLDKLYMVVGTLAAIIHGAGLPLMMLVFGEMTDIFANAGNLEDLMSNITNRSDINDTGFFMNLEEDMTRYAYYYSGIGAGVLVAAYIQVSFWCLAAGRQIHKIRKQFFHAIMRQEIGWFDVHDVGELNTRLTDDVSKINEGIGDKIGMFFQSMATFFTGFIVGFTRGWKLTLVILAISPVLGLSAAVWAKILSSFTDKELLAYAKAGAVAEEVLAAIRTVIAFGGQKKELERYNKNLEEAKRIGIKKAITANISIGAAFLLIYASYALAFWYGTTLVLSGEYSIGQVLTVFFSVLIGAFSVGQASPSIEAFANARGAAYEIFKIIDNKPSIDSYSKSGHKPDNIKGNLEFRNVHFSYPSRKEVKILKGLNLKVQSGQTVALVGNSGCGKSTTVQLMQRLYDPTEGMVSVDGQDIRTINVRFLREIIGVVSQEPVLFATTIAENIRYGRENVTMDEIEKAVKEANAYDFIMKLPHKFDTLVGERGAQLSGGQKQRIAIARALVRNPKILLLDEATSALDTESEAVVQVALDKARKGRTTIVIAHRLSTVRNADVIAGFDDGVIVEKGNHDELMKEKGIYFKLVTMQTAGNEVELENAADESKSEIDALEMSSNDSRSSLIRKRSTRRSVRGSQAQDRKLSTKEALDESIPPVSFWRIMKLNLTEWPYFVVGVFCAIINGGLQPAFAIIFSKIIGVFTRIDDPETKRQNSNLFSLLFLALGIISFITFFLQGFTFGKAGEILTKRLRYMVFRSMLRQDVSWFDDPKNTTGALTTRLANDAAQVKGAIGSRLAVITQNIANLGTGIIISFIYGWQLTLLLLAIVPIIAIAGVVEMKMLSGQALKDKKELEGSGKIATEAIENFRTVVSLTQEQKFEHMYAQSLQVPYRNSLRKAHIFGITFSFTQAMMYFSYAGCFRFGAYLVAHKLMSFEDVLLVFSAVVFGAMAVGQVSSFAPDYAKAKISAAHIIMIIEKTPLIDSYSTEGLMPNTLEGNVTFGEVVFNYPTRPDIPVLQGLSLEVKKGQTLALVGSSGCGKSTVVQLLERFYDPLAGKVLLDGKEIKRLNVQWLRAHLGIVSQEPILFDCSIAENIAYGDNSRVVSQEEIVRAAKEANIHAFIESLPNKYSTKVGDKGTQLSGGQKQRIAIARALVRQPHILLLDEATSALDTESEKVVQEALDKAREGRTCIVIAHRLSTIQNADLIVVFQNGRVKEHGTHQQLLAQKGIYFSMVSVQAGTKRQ

**Q.** Which Papp A→B at 1 µM (MDR1 (P-gp, ABCB1) [1]) does the source give for `C[C@@H]1COCCN1c1nc(-c2cnc(N)cn2)nc2c1C[C@@H]1COCCN21` here?
**A.** < 60 ×10⁻⁶ cm/s

**Q.** What about the efflux ratio at 1 µM (MDR1 (P-gp, ABCB1) [2]) of the same compound?
**A.** > 20

**Q.** Which results are given for `C[C@@H]1COCCN1c1nc(-c2cnc(N)cc2C(F)F)nc2c1C[C@@H]1COCCN21`?
**A.** IC50 [3]: 253 nM; IC50 (mTORC1): 67 nM; Ki [4]: 232 nM; Ki [5]: 12 nM

**Q.** Which IC50 [3] does the source give for `C[C@@H]1COCCN1c1nc(-c2cnc(N)nc2C(F)(F)F)nc2c1C[C@@H]1COCCN21` here?
**A.** 446 nM

**Q.** And the IC50 (mTORC1)?
**A.** 694 nM

**Q.** And the Ki [4]?
**A.** 55 nM

**Q.** And the Ki [5]?
**A.** 249 nM

**Q.** For `C[C@@H]1COCCN1c1nc(-c2cnc(N)nc2C(F)F)nc2c1C[C@@H]1COCCN21`, which IC50 (mTORC1) is on record?
**A.** 119 nM

**Q.** What about the Ki [4] of the same compound?
**A.** 17 nM

**Q.** What about the Ki [5] of the same compound?
**A.** 34 nM

**Q.** Which IC50 [3] does the source give for `C[C@@H]1COCCN1c1nc(-c2nnc(N)s2)nc2c1C[C@@H]1COCCN21` here?
**A.** 135 nM

**Q.** And the IC50 (mTORC1)?
**A.** 80 nM

**Q.** What about the Ki [4] of the same compound?
**A.** 1550 nM

**Q.** What about the Ki [5] of the same compound?
**A.** 8.2 nM

**Q.** And the Papp A→B at 1 µM (MDR1 (P-gp, ABCB1) [1])?
**A.** < 60 ×10⁻⁶ cm/s

**Q.** And the efflux ratio at 1 µM (MDR1 (P-gp, ABCB1) [2])?
**A.** > 20

**Q.** Which IC50 [3] does the source give for `C[C@@H]1COCCN1c1nc(-c2cnc(N)cc2C(F)(F)F)nc2c1C[C@@H]1COCCN21` here?
**A.** 1090 nM

**Q.** And the IC50 (mTORC1)?
**A.** 776 nM

**Q.** And the Ki [4]?
**A.** 272 nM

**Q.** What about the Ki [5] of the same compound?
**A.** 118 nM

**Q.** What does the source list for `C[C@@H]1COCCN1c1nc(-c2cnc(N)c(C(F)(F)F)c2)nc2c1C[C@@H]1COCCN21`?
**A.** IC50 [3]: 549 nM; IC50 (mTORC1): 348 nM; Ki [4]: > 20000 nM; Ki [5]: 33 nM

**Q.** Which remaining at 1 h, 1 µM (CYP1A1) does the source give for `C[C@@H]1COCCN1c1nc(-c2cnc(N)s2)nc2c1C[C@@H]1COCCN21` here?
**A.** 48%

**Q.** And the IC50 [3]?
**A.** 157 nM

**Q.** And the IC50 (mTORC1)?
**A.** 102 nM

**Q.** And the Ki [4]?
**A.** 2490 nM

**Q.** What about the Ki [5] of the same compound?
**A.** 15 nM

**Q.** What about the remaining at 1 h, 1 µM (CYP1A2) of the same compound?
**A.** 87%

**Q.** And the Papp A→B at 1 µM (MDR1 (P-gp, ABCB1) [1])?
**A.** < 60 ×10⁻⁶ cm/s

**Q.** And the efflux ratio at 1 µM (MDR1 (P-gp, ABCB1) [2])?
**A.** > 20

**Q.** Which results are given for `C[C@@H]1COCCN1c1nc(-c2ccc(N)nn2)nc2c1C[C@@H]1COCCN21`?
**A.** IC50 [3]: 162 nM; IC50 (mTORC1): 84 nM; Ki [4]: 847 nM; Ki [5]: 11 nM

**Q.** What does the source list for `C[C@@H]1COCCN1c1nc(-c2nc(N)ns2)nc2c1C[C@@H]1COCCN21`?
**A.** IC50 [3]: 512 nM; IC50 (mTORC1): 261 nM; Ki [4]: 806 nM; Ki [5]: 58 nM

— ChEMBL document CHEMBL4732024, “Second-generation tricyclic pyrimido-pyrrolo-oxazine mTOR inhibitor with predicted blood-brain barrier permeability” (RSC Med Chem, 2021)
